Experimental data taken from ChEMBL document CHEMBL3588763, “Styryl-N-phenyl-N'-(2-chloroethyl)ureas and styrylphenylimidazolidin-2-ones as new potent microtubule-disrupting agents using combretastatin A-4 as model” (Eur J Med Chem, 2015).
pIC50: −log10 of the molar value. Activity calls are given as the source filed them. The calls are words filed in the database; no cut-off is given here.

Legend:
[1] = system: M21; assay: Induction of cell cycle arrest in human M21 cells assessed as cells accumulation at subG1 phase at 63 nM after 24 hrs by flow cytometry (reference value: 1.2%); assay type: functional
[2] = molecular target: T1, Tubulin beta (Homo sapiens) (UniProt P68371+Q9H4B7+Q13509+P04350+Q3ZCM7+P07437+Q13885+Q9BVA1+Q9BUF5+A6NNZ2); assay: Inhibition of N,N-ethylene-bis(iodoacetamide) binding to Tubulin beta colchicines-binding site in human M21 cells assessed as adduct formation at 910 nM by Western blot analysis; assay type: cell-based
[3] = molecular target: T1, Tubulin beta (Homo sapiens); assay: Inhibition of N,N-ethylene-bis(iodoacetamide) binding to Tubulin beta colchicines-binding site in human M21 cells assessed as adduct formation at 410 nM by Western blot analysis; assay type: cell-based
[4] = molecular target: T1, Tubulin beta (Homo sapiens); assay: Inhibition of N,N-ethylene-bis(iodoacetamide) binding to Tubulin beta colchicines-binding site in human M21 cells assessed as adduct formation at 2500 nM by Western blot analysis; assay type: cell-based
[5] = Antiproliferative activity against human HT1080 cells assessed as cell growth inhibition after 48 hrs by sulforhodamine B assay; assay type: functional, cell-based; conditions: HT-1080, 48 h
[6] = system: M21; assay: Induction of cell cycle arrest in human M21 cells assessed as cells accumulation at S phase at 63 nM after 24 hrs by flow cytometry (reference value: 22.2%); assay type: functional
[7] = system: M21; assay: Induction of cell cycle arrest in human M21 cells assessed as cells accumulation at G0/G1 phase at 63 nM after 24 hrs by flow cytometry (reference value: 54.5%); assay type: functional
[8] = system: M21; assay: Antiproliferative activity against human M21 cells assessed as cell growth inhibition after 48 hrs by sulforhodamine B assay; assay type: functional, cell-based; conditions: M21, 48 h
Summary of the method: (§1)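 NCI-style SRB screen with minor changes. Cells seeded per well in DMEM with 5% FBS: HT-29 4.0 x 10^3, M21 3.0 x 10^3, MCF-7 2.5 x 10^3, HT-1080 2.5 x 10^3. After 24 h, serially diluted drug was added at 50 µM to 1 nM final, DMSO <0.5%, for 48 h. Fixed with cold TCA, stained with SRB, read at 530–568 nm against plates fixed on treatment day. At least two experiments in triplicate, CV <10%.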

[9] = system: HT-29; assay: Antiproliferative activity against human HT-29 cells assessed as cell growth inhibition after 48 hrs by sulforhodamine B assay; assay type: functional, cell-based; conditions: HT-29, 48 h; summary of the method: as §1
[10] = system: M21; assay: Induction of cell cycle arrest in human M21 cells assessed as cells accumulation at G2/M phase at 63 nM after 24 hrs by flow cytometry (reference value: 22.1%); assay type: functional
[11] = system: M21; assay: Induction of microtubule depolymerization and cytoskeleton disruption in human M21 cells at 63 nM after 16 hrs by immunofluorescence assay
[12] = system: MCF7; assay: Antiproliferative activity against human MCF7 cells assessed as cell growth inhibition after 48 hrs by sulforhodamine B assay; assay type: functional, cell-based; conditions: MCF7, 48 h; summary of the method: as §1
[13] = system: M21; assay: Induction of cell cycle arrest in human M21 cells assessed as cells accumulation at S phase at 10 nM after 24 hrs by flow cytometry (reference value: 22.2%); assay type: functional
[14] = system: M21; assay: Induction of cell cycle arrest in human M21 cells assessed as cells accumulation at subG1 phase at 10 nM after 24 hrs by flow cytometry (reference value: 1.2%); assay type: functional
[15] = system: M21; assay: Induction of cell cycle arrest in human M21 cells assessed as cells accumulation at G0/G1 phase at 10 nM after 24 hrs by flow cytometry (reference value: 54.5%); assay type: functional
[16] = system: M21; assay: Induction of microtubule depolymerization and cytoskeleton disruption in human M21 cells at 10 nM after 16 hrs by immunofluorescence assay
[17] = system: M21; assay: Induction of cell cycle arrest in human M21 cells assessed as cells accumulation at G2/M phase at 10 nM after 24 hrs by flow cytometry (reference value: 22.1%); assay type: functional
[18] = system: M21; assay: Induction of cell cycle arrest in human M21 cells assessed as cells accumulation at subG1 phase at 46 nM after 24 hrs by flow cytometry (reference value: 1.2%); assay type: functional
[19] = system: M21; assay: Induction of cell cycle arrest in human M21 cells assessed as cells accumulation at G0/G1 phase at 46 nM after 24 hrs by flow cytometry (reference value: 54.5%); assay type: functional
[20] = system: M21; assay: Induction of microtubule depolymerization and cytoskeleton disruption in human M21 cells at 46 nM after 16 hrs by immunofluorescence assay
[21] = system: M21; assay: Induction of cell cycle arrest in human M21 cells assessed as cells accumulation at G2/M phase at 46 nM after 24 hrs by flow cytometry (reference value: 22.1%); assay type: functional
[22] = system: M21; assay: Induction of cell cycle arrest in human M21 cells assessed as cells accumulation at S phase at 46 nM after 24 hrs by flow cytometry (reference value: 22.2%); assay type: functional

Row | SMILES | inhibition [2] | inhibition [3] | inhibition [4] | pIC50 [9] | pIC50 [12] | pIC50 [5] | pIC50 [8] | further results
1 | O=C1NCCN1c1ccc(/C=C\c2cccc(Cl)c2)cc1 | Active | Active | Active | 7.60 | 7.42 | 7.46 | 7.57 | Activity [1]: 13.6%; Activity [6]: 13.9%; Activity [7]: 17.4%; Activity [10]: 55.1%; Activity [11]: Active
2 | Cc1cc(C)cc(/C=C/c2ccc(N3CCNC3=O)cc2)c1 |  |  |  | 4.85 | 4.80 | < 4.70 | 4.77 | 
3 | COc1ccc(/C=C\c2cc(OC)c(OC)c(OC)c2)cc1O [COMBRETASTATIN A4] |  |  |  | 6.25 | 8.68 |  | 8.80 | Activity [13]: 6.6%; Activity [14]: 7.5%; Activity [15]: 4.5%; Activity [16]: Active; Activity [17]: 91.4%
4 | Cc1cc(C)cc(/C=C\c2ccc(N3CCNC3=O)cc2)c1 | Active | Active | Active | 8.08 | 7.64 | 7.82 | 8.00 | Activity [18]: 8.2%; Activity [19]: 5.4%; Activity [20]: Active; Activity [21]: 78.4%; Activity [22]: 8%

Second part, led by results:

Row | inhibition [2] | inhibition [3] | inhibition [4] | pIC50 [9] | pIC50 [12] | SMILES | pIC50 [5] | pIC50 [8] | further results
5 |  |  |  | 4.68 | 4.68 | CCNC(=O)Nc1ccc(/C=C\c2cc(OC)c(OC)c(OC)c2)cc1 | 4.54 | 4.68 | 
6 |  |  |  | < 4.70 | 4.70 | CCNC(=O)Nc1ccc(/C=C/c2cc(C)cc(C)c2)cc1 | < 4.70 | < 4.70 | 
7 |  |  |  | 4.92 | 4.77 | CCNC(=O)Nc1ccc(/C=C/c2cc(OC)c(OC)c(OC)c2)cc1 | 4.80 | 4.54 | 
8 |  |  |  | < 4.70 | 4.70 | CCNC(=O)Nc1ccc(/C=C/c2cccc(Cl)c2)cc1 | < 4.70 | < 4.70 | 
9 |  |  |  | 4.59 | 4.49 | CCNC(=O)Nc1ccc(/C=C\c2cccc(Cl)c2)cc1 | 4.51 | 4.46 | 
10 | Active | Active | Active | 8.77 | 8.59 | COc1cc(/C=C\c2ccc(N3CCNC3=O)cc2)cc(OC)c1OC | 8.64 | 8.62 | Activity [13]: 6.1%; Activity [14]: 5.1%; Activity [15]: 4.2%; Activity [16]: Active; Activity [17]: 84.6%
